Screening data (PubChem)
Shown are actives, neighbours in structure and some others; about 3.1% of the full set was active somewhere.
MBD2 DNA inh – MBD2-methylated oligo binding inhibition; TR-FRET, MBD2 binding to methylated oligonucleotide; inhibition, % at 4.4 µM; 370,000 tested, 0.31% active; AID 686964; in the data active = inhibition above about 13%
UHRF1 MBD2 ctr – UHRF1 methyl-DNA binding inhibition; 370,000 tested, 0.75% active; inhibition, % at 4.4 µM; Q96T88; UHRF1 binding to methylated oligo, TR-FRET; AID 687016; in the data active = inhibition above about 21%;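 note: UHRF1 SRA domain binding a hemimethylated CpG hairpin DNA probe; 0% = median of test compound wells and 100% = reference inhibitor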
ABHD5 PLIN5 PPI – inhibitors of human ABHD5-perilipin-5 interaction | Q00G26+Q8WTS1 | Split G. princeps luciferase complementation, luminescence, 4 h | inhibition, % at 4 µM | 360,000 tested, 0.78% active | AID 602281;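 active = inhibition above the mean inhibition across every tested compound plus 3 SD, cut at about 22% in these data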;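 note: 0% = DMSO only wells and the 100% control is not disclosed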
Target sequence (Q00G26 whole entry, looked up): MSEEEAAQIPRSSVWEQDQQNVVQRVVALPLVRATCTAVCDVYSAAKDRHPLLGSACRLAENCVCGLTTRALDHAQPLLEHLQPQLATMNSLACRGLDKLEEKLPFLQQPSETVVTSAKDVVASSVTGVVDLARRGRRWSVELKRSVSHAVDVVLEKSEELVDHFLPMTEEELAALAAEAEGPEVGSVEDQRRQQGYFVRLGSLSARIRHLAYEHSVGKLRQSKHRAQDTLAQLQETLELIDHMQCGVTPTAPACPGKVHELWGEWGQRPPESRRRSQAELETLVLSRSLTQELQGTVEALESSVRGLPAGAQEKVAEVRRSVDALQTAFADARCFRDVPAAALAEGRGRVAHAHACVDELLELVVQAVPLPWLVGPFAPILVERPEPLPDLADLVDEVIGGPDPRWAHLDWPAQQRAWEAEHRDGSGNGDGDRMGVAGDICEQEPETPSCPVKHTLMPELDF
Target sequence (Q8WTS1 whole entry, looked up): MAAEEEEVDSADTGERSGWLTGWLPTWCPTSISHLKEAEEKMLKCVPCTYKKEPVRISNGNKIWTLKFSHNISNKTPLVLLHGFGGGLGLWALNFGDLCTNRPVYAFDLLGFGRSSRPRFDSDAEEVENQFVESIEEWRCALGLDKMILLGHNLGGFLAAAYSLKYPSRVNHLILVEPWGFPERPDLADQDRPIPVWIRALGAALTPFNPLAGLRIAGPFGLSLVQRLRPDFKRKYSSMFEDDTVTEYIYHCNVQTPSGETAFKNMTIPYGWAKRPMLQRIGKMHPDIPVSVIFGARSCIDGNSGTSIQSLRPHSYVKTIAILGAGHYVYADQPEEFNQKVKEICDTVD
RBBP9 inh – blocks human serine hydrolase RBBP9. O75884. recombinant RBBP9, FP-Rh probe fluorescence polarization. inhibition, % at 7.94 µM. 220,000 tested, 0.2% active. AID 1515;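 active = inhibition above the campaign mean of all tested compounds plus 3 SD, cut at about 14% in these data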;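 note: plate controls were DMSO wells with RBBP9 for no effect and wells lacking RBBP9 protein for full effect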
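Test system – recombinant human RBBP9 · Input – RBBP9 2.5 µM in dispensing solution, pre-mixing · Medium – Tris buffer pH 8.0, NaCl, Pluronic · Schedule – preincubation 30 min plus labeling 45 min at 25 °C · Measured by – fluorescence polarization · Measure – % inhibition · Controls – DMSO and no-protein wells · Replicates – one well per compound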
LEDGF integ inh – blocks HIV-1 LEDGF/p75-dependent DNA integration; TR-FRET IN-LEDGF/p75 DNA integration, Eu/Cy5; inhibition, % at 3.7 µM; 370,000 tested, 0.64% active;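 active = inhibition above the screen-wide mean plus 3 SD, cut at about 13% in these data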;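 note: signal is the Cy5 over europium emission ratio at 671 and 618 nm; 0% = plate median of compound wells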
PRMT1 inh – inhibitors of human PRMT1; 370,000 tested, 1.3% active; AID 652257; recombinant PRMT1, activity-based probe fluorescence polarization; Q99873; inhibition, % at 2.79 µM;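 active = inhibition above about 21% made by adding two undisclosed values, limit read from the data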
PRMT1 inh conf – PRMT1 (human) inhibition, FP confirmation; shares compounds with PRMT1 inh; recombinant His-PRMT1, activity-based probe fluorescence polarization; inhibition, % at 2.79 µM; 3,300 tested, 42% active;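 active = mean inhibition across replicates above the hit cutoff derived for the earlier primary screen, cut at about 22% in these data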
The depositor's hits bear a star; / = not tested or not shown.

SMILES	MBD2 DNA inh	UHRF1 MBD2 ctr	ABHD5 PLIN5 PPI	RBBP9 inh	LEDGF integ inh	PRMT1 inh	PRMT1 inh conf
COC(=O)c1c(NC(=O)CN2C(=O)C(=O)N(CC(C)C)C2=O)sc2c1CCCCC2	-6	2	-8	-8	1	58*	8
C#CCNC(=O)C[C@H]1C[C@@]2(C(=O)OC)C(=C[C@H](COCc3ccccc3)O[C@@H]2C)N(Cc2ccc3c(c2)OCO3)C1=O	3	-1	/	/	0	5	/
CC(C)N=C1SC(CC(=O)Nc2ccccc2)C(=O)N1C(C)C (stereo not drawn)	1	-1	10	-8	1	61*	1
COc1cccc(/C=N/n2c(COc3ccccc3)n[nH]c2=S)c1OC	1	3	-7	/	2	27*	8
Cc1ccccc1CNC(=O)c1cccc2c1C(=O)N(Cc1cccnc1)C2	10	3	/	/	-6	4	/
COc1cccc(/C=C2\CCc3ccccc3C2=O)c1	1	-3	7	5	-2	-1	/
CCOC(=O)c1c(-c2ccc(C)o2)csc1NC(=S)NC(=O)c1ccccc1Br	3	-3	13	-28	2	55*	1
O=C(O)/C=C/C(=O)Nc1ccccc1SC(F)(F)F	-3	-1	-1	2	2	61*	36*
O=C(O)c1ccccc1SC1CC(=O)N(c2cccc3ccccc23)C1=O (stereo not drawn)	-4	2	7	1	4	84*	51*
C=CCc1c(O)nc(SCC(=O)c2ccccc2)[nH]c1=O	0	1	-8	0	0	46*	57*
O=C1CCCC2=C1C(c1cccc(Br)c1)n1nc(-c3ccco3)nc1N2 (stereo not drawn)	1	6	1	2	-1	37*	6
O=C(O)c1ccc(Cl)c(S(=O)(=O)N(Cc2ccccc2)c2ccccc2)c1	0	2	7	/	-1	-1	/
CCCCCCCCN1C(=O)[C@@H](CC(=O)N2CCOCC2)C[C@@]2(C(=O)OC)C1=C[C@H](C(C)C)O[C@@H]2C1CC1	2	-1	/	/	3	-4	/
O=C(/C=C(\Nc1cc(Cl)c(F)c(Cl)c1)c1ccccc1)c1ccccc1	-3	2	/	/	1	0	/
CC[n+]1c(/C=C(\C)Nc2ccccc2)sc2ccccc21	0	2	-2	-4	-3	2	/
COC(=O)C1=C(C)N(Cc2ccccc2C(F)(F)F)C(=NCc2ccc3c(c2)OCO3)NC1c1ccccc1C(F)(F)F (stereo not drawn)	-2	3	/	/	8	-9	/
COCCN(C(=O)c1cc(-c2ccco2)nc2ccccc12)c1c(N)n(Cc2ccccc2)c(=O)[nH]c1=O	6	4	6	/	6	83*	9
NC(=O)CC(NSc1ccccc1[N+](=O)[O-])C(=O)O (stereo not drawn)	0	1	-9	1	2	34*	23*
CCC1(c2ccccc2)NC(=O)N(CC(=O)Nc2ccc(OC)nc2)C1=O (stereo not drawn)	-5	-2	-3	/	2	58*	55*
CCOC(=O)c1cc2c(ccn2C)n1CC(=O)N(Cc1ccccc1)c1ccccc1	-6	-6	-7	2	4	29*	6
O=C(CCN1Cc2ccccc2C1)c1ccc2c(c1)OCCO2	-1	-1	16	-5	-4	26*	22*
Cc1ccc(/C=N/n2c(-c3ccccc3)n[nH]c2=S)cc1	3	-1	-7	/	-5	16	/
NC(=O)/C=C\C(=O)Nc1cccc(C(F)(F)F)c1	6	2	13	-8	-1	51*	25*
COc1ccc([C@@]23CCN=C2c2[nH]c4ccccc4c2CCN3)c(N)c1	2	0	/	/	-5	5	/
COc1ccc(-c2ncn(CCc3ccccc3OC)c2CC(C)C)cc1	-2	0	/	/	1	2	/
SMILES	MBD2 DNA inh	UHRF1 MBD2 ctr	ABHD5 PLIN5 PPI	RBBP9 inh	LEDGF integ inh	PRMT1 inh	PRMT1 inh conf
CCCC(=O)N(c1ccc2oc(=O)sc2c1)S(=O)(=O)c1cccs1	2	-6	17	-14	-1	85*	37*
COc1cc(/C=C/C(=O)O)cc(S(=O)(=O)Nc2ccc(F)cc2)c1OC	1	-1	-1	-5	1	0	/
O=C1/C(=C\c2cc([N+](=O)[O-])ccc2O)SC(=S)N1Cc1ccc(Cl)cc1	3	0	-7	/	2	26*	33*
Cc1ccc(N2C(=O)CC(Sc3cccs3)C2=O)cc1 (stereo not drawn)	3	4	-1	-6	-6	66*	51*
COc1ccc(Oc2c(-c3cccs3)cnn(-c3ccc(C)cc3)c2=O)cc1	-5	-3	/	/	-1	2	/
O=[N+]([O-])c1ccc(CN2CCOCCOCCN(Cc3ccc([N+](=O)[O-])cc3Cl)CCOCC2)c(Cl)c1	-3	-2	/	/	2	0	/
CC[n+]1c(/C=C(\C)SC)sc2ccccc21	-5	5	-7	-3	0	34*	13
CC(=O)Nc1cc[n+](CC(=O)c2cccc([N+](=O)[O-])c2)cc1	2	4	5	/	4	-4	/
O=C([C@@H]1C[C@H]1c1ccccc1)N1CC[C@H]2[C@H](CCCN2Cc2ccc(F)cc2)C1	3	-1	/	/	-2	0	/
Cc1cc(N2CCN(CC(C)(C)O)C[C@H]2C)ccc1N1CCN(CC(C)(C)O)[C@H](C)C1	0	1	/	/	-3	-6	/
COc1c(O)cccc1[C@H](O)C1CCN(CCc2ccc(F)cc2)CC1	-4	0	2	/	-1	29*	2
COc1ccc2nc3cc(Cl)ccc3c(Nc3cc(C(C)C)c(O)cc3C)c2c1	-1	1	9	-5	-3	5	/
Cc1ccccc1S(=O)(=O)Nc1cccnc1	1	0	-6	2	-2	2	/
CC(=NNC(=S)N1CCCCCC1)c1cccc2cccnc12	9	1	-16	/	1	26*	9
C/C(=N\NC(=O)CSCc1ccc([N+](=O)[O-])cc1)c1ccccc1O	1	3	-6	-4	-2	-1	/
Cc1cc[n+](-c2[nH]c(=O)sc2/C=N/NC([S-])=Nc2ccccc2)cc1C	-5	-17	-11	0	-1	56*	26*
COC(=O)[C@]12C[C@H](CC(=O)NCc3ccc(C)o3)C(=O)N(CCC3=CCCCC3)C1=C[C@H](C(C)C)O[C@@H]2C1CC1	1	-2	/	/	2	6	/
CCn1c(C)c(P(=O)(N2CCOCC2)N2CCOCC2)c2ccccc21	2	1	-2	-6	-1	-1	/
O=C(CCc1ccccc1)N[C@H]1[C@H](OC(=O)c2cnccn2)CCC[C@]12C(=O)N(Cc1ccccc1)c1ccccc12	1	1	/	/	2	1	/
